The source made the active and inactive calls. No cut-off for these calls is given here.
How the values were obtained:
Aspergillus fumigatus [1] = test: Induction of change in 60S ribosomal protein L27e protein level in iTRAQ-118 labelled cell wall fraction of drug-susceptible Aspergillus fumigatus KU80 delta-akuB at 0.12 ug/ml after 24 hrs in YPD medium by MS (MS/MS) analysis relative to control; assay type: functional
Method in brief: (§1)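 Conidia at 1 × 10⁵/ml grown shaking at 37°C in YPD with or without 0.12 μg/ml caspofungin; mycelia filtered at 24 or 48 h. Secreted fraction taken from the filtrate; cell wall/plasma membrane pellet recovered after French-press lysis and a 5,000 × g spin. Proteins trypsin-digested and iTRAQ-labelled, drug vs no-drug channels at each time, then 2D LC-MS/MS. Protein ratio is the median of ratios from uniquely assigned peptides after median normalization.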

Aspergillus fumigatus [2] = test: Induction of change in allergen Asp F4 protein level in iTRAQ-116 labelled secreted fraction of drug-susceptible Aspergillus fumigatus KU80 delta-akuB at 0.12 ug/ml after 48 hrs in YPD medium by MS (MS/MS) analysis relative to control; assay type: functional; method in brief: as §1
Aspergillus fumigatus [3] = test: Induction of change in 60s ribosomal protein yl6 protein level in iTRAQ114 labelled secreted fraction of drug-susceptible Aspergillus fumigatus KU80 delta-akuB at 0.12 ug/ml after 24 hrs in YPD medium by MS (MS/MS) analysis relative to control; assay type: functional; method in brief: as §1
Aspergillus fumigatus [4] = test: Induction of change in Ribosomal L28e protein family protein level in iTRAQ114 labelled secreted fraction of drug-susceptible Aspergillus fumigatus KU80 delta-akuB at 0.12 ug/ml after 24 hrs in YPD medium by MS (MS/MS) analysis relative to control; assay type: functional; method in brief: as §1
Aspergillus fumigatus [5] = test: Induction of change in plasma membrane H -ATPase protein level in iTRAQ-116 labelled secreted fraction of drug-susceptible Aspergillus fumigatus KU80 delta-akuB at 0.12 ug/ml after 48 hrs in YPD medium by MS (MS/MS) analysis relative to control; assay type: functional
Method in brief: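 Conidia (1 × 10⁵/ml) grown in YPD, 37°C, 225 rpm, ± 0.12 μg/ml caspofungin; filtrate taken as secreted fraction, French-press lysate 5,000 × g pellet as cell wall/plasma membrane. Trypsin digests 8-plex iTRAQ-labelled (drug-free channels as references), pooled, 2D-chromatography, MS/MS. Median-normalized; protein ratio = median of unique-peptide ratios, log2 normalized.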

Aspergillus fumigatus [6] = test: Induction of change in conserved hypothetical gene expression in drug-susceptible Aspergillus fumigatus KU80 delta-akuB at 0.12 ug/ml after 24 hrs in YPD medium by microarray analysis relative to control; assay type: functional
Method in brief: (§2)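 Mycelia grown in YPD ± 0.12 μg/ml caspofungin (1 × 10⁵ conidia/ml, 37°C, shaking) and harvested at 24 or 48 h. Total RNA extracted, DNase-treated and quality-checked; 2 μg labelled per TIGR SOP M007 and hybridized to whole-genome arrays. Three independent experiments with dye flip (6 replicates); drug vs untreated fold change.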

Aspergillus fumigatus [7] = test: Induction of change in L-PSP endoribonuclease family protein (Hmf1), putative gene expression in drug-susceptible Aspergillus fumigatus KU80 delta-akuB at 0.12 ug/ml after 48 hrs in YPD medium by microarray analysis relative to control; assay type: functional; method in brief: as §2
Aspergillus fumigatus [8] = test: Induction of change in Mitochondrial hypoxia-responsive domain protein level in iTRAQ-116 labelled cell wall fraction of drug-resistant Aspergillus fumigatus EMFR-S678P at 0.12 ug/ml after 24 hrs in YPD medium by MS (MS/MS) analysis relative to control; assay type: functional, organism-based
Method in brief: (§3)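 Conidia at 1 × 10⁵/ml were grown at 37°C, shaking at 225 rpm, in YPD with or without 0.12 μg/ml caspofungin for 24 or 48 h. The culture filtrate was kept as the secreted fraction. Mycelia were lysed by French press in HEPES/glycerol/EDTA/PMSF/DTT buffer, and the 5,000 × g pellet was washed to give CW/PM. Proteins were reduced, alkylated and trypsin-digested at 37°C overnight, then iTRAQ-labelled and run by 2D LC-MS/MS. Ratios are the median of unique-peptide ratios, median-normalized, versus the no-drug control.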

Aspergillus fumigatus [9] = test: Induction of change in aldehyde dehydrogenase, putative protein level in iTRAQ114 labelled secreted fraction of drug-resistant Aspergillus fumigatus EMFR-S678P at 0.12 ug/ml after 24 hrs in YPD medium by MS (MS/MS) analysis relative to control; assay type: functional; method in brief: as §3
Aspergillus fumigatus [10] = test: Induction of change in cytochrome c oxidase polypeptide vib protein level in iTRAQ-118 labelled cell wall fraction of drug-resistant Aspergillus fumigatus EMFR-S678P at 0.12 ug/ml after 24 hrs in YPD medium by MS (MS/MS) analysis relative to control; assay type: functional, organism-based; method in brief: as §3
Aspergillus fumigatus [11] = test: Induction of change in thioredoxin TrxA protein level in iTRAQ-118 labelled cell wall fraction of drug-resistant Aspergillus fumigatus EMFR-S678P at 0.12 ug/ml after 24 hrs in YPD medium by MS (MS/MS) analysis relative to control; assay type: functional, organism-based; method in brief: as §3
Aspergillus fumigatus [12] = test: Induction of change in glycine-rich RNA-binding protein, putative protein level in iTRAQ-118 labelled cell wall fraction of drug-resistant Aspergillus fumigatus EMFR-S678P at 0.12 ug/ml after 24 hrs in YPD medium by MS (MS/MS) analysis relative to control; assay type: functional; method in brief: as §3
Aspergillus fumigatus [13] = test: Induction of change in peptidyl-prolyl cis-trans isomerase protein level in iTRAQ-118 labelled cell wall fraction of drug-resistant Aspergillus fumigatus EMFR-S678P at 0.12 ug/ml after 24 hrs in YPD medium by MS (MS/MS) analysis relative to control; assay type: functional; method in brief: as §3
Aspergillus fumigatus [14] = test: Induction of change in 37S ribosomal protein S24 protein level in iTRAQ-118 labelled cell wall fraction of drug-resistant Aspergillus fumigatus EMFR-S678P at 0.12 ug/ml after 24 hrs in YPD medium by MS (MS/MS) analysis relative to control; assay type: functional, organism-based; method in brief: as §3
Aspergillus fumigatus [15] = test: Induction of change in 14-alpha sterol demethylase Cyp51A protein level in iTRAQ-118 labelled cell wall fraction of drug-resistant Aspergillus fumigatus EMFR-S678P at 0.12 ug/ml after 48 hrs in YPD medium by MS (MS/MS) analysis relative to control; assay type: functional; method in brief: as §3
Aspergillus fumigatus [16] = test: Induction of change in Ribosomal protein S13p/S18e protein level in iTRAQ114 labelled cell wall fraction of drug-susceptible Aspergillus fumigatus KU80 delta-akuB at 0.12 ug/ml after 24 hrs in YPD medium by MS (MS/MS) analysis relative to control; assay type: functional; method in brief: as §1
Aspergillus fumigatus [17] = test: Induction of change in cell wall glucanase (Utr2), putative protein level in iTRAQ-118 labelled cell wall fraction of drug-susceptible Aspergillus fumigatus KU80 delta-akuB at 0.12 ug/ml after 24 hrs in YPD medium by MS (MS/MS) analysis relative to control; assay type: functional; method in brief: as §1
Aspergillus fumigatus [18] = test: Induction of change in BYS1 domain protein, putative protein level in iTRAQ-121 labelled cell wall fraction of drug-susceptible Aspergillus fumigatus KU80 delta-akuB at 0.12 ug/ml after 48 hrs in YPD medium by MS (MS/MS) analysis relative to control

SMILES: CC[C@H](C)C[C@H](C)CCCCCCCCC(=O)N[C@H]1C[C@@H](O)[C@@H](NCCN)NC(=O)[C@@H]2[C@@H](O)CCN2C(=O)[C@H]([C@H](O)CCN)NC(=O)[C@H]([C@H](O)[C@@H](O)c2ccc(O)cc2)NC(=O)[C@@H]2C[C@@H](O)CN2C(=O)[C@H]([C@@H](C)O)NC1=O [CASPOFUNGIN]
- fold change (FC) (Aspergillus fumigatus [1]): 2.6
- fold change (FC) (Aspergillus fumigatus [2]): -7
- fold change (FC) (Aspergillus fumigatus [3]): 1.1
- fold change (FC) (Aspergillus fumigatus [4]): -1.6
- fold change (FC) (Aspergillus fumigatus [5]): -1.7
- fold change (FC) (Aspergillus fumigatus [6]): 15.2
- fold change (FC) (Aspergillus fumigatus [7]): -2.3
- Activity (Aspergillus fumigatus [8]): inactive
- fold change (FC) (Aspergillus fumigatus [9]): 1.62
- Activity (Aspergillus fumigatus [10]): inactive
- Activity (Aspergillus fumigatus [11]): inactive
- fold change (FC) (Aspergillus fumigatus [12]): 1.52
- fold change (FC) (Aspergillus fumigatus [13]): -1.15
- Activity (Aspergillus fumigatus [14]): inactive
- fold change (FC) (Aspergillus fumigatus [15]): 1.07
- fold change (FC) (Aspergillus fumigatus [16]): 2.3
- fold change (FC) (Aspergillus fumigatus [17]): -3
- fold change (FC) (Aspergillus fumigatus [18]): -2.5
